How the values were obtained:
[1] = Oral bioavailability in CD rat measured after 120 mins by LC-MS/MS analysis; assay type: ADME, organism-based; details: in vivo
[2] = target: T1, Leucine-rich repeat serine/threonine-protein kinase 2 (Homo sapiens, UniProt Q5S007, G2019S); assay: Inhibition of human LRRK2 G2019S mutant expressed in human SH-SY5Y cells assessed as inhibition of tetracycline induced LRRK2 phosphorylation at Ser935 residue incubated for 90 mins by MSD assay; assay type: cell-based
T1 sequence (Q5S007 whole entry G2019S): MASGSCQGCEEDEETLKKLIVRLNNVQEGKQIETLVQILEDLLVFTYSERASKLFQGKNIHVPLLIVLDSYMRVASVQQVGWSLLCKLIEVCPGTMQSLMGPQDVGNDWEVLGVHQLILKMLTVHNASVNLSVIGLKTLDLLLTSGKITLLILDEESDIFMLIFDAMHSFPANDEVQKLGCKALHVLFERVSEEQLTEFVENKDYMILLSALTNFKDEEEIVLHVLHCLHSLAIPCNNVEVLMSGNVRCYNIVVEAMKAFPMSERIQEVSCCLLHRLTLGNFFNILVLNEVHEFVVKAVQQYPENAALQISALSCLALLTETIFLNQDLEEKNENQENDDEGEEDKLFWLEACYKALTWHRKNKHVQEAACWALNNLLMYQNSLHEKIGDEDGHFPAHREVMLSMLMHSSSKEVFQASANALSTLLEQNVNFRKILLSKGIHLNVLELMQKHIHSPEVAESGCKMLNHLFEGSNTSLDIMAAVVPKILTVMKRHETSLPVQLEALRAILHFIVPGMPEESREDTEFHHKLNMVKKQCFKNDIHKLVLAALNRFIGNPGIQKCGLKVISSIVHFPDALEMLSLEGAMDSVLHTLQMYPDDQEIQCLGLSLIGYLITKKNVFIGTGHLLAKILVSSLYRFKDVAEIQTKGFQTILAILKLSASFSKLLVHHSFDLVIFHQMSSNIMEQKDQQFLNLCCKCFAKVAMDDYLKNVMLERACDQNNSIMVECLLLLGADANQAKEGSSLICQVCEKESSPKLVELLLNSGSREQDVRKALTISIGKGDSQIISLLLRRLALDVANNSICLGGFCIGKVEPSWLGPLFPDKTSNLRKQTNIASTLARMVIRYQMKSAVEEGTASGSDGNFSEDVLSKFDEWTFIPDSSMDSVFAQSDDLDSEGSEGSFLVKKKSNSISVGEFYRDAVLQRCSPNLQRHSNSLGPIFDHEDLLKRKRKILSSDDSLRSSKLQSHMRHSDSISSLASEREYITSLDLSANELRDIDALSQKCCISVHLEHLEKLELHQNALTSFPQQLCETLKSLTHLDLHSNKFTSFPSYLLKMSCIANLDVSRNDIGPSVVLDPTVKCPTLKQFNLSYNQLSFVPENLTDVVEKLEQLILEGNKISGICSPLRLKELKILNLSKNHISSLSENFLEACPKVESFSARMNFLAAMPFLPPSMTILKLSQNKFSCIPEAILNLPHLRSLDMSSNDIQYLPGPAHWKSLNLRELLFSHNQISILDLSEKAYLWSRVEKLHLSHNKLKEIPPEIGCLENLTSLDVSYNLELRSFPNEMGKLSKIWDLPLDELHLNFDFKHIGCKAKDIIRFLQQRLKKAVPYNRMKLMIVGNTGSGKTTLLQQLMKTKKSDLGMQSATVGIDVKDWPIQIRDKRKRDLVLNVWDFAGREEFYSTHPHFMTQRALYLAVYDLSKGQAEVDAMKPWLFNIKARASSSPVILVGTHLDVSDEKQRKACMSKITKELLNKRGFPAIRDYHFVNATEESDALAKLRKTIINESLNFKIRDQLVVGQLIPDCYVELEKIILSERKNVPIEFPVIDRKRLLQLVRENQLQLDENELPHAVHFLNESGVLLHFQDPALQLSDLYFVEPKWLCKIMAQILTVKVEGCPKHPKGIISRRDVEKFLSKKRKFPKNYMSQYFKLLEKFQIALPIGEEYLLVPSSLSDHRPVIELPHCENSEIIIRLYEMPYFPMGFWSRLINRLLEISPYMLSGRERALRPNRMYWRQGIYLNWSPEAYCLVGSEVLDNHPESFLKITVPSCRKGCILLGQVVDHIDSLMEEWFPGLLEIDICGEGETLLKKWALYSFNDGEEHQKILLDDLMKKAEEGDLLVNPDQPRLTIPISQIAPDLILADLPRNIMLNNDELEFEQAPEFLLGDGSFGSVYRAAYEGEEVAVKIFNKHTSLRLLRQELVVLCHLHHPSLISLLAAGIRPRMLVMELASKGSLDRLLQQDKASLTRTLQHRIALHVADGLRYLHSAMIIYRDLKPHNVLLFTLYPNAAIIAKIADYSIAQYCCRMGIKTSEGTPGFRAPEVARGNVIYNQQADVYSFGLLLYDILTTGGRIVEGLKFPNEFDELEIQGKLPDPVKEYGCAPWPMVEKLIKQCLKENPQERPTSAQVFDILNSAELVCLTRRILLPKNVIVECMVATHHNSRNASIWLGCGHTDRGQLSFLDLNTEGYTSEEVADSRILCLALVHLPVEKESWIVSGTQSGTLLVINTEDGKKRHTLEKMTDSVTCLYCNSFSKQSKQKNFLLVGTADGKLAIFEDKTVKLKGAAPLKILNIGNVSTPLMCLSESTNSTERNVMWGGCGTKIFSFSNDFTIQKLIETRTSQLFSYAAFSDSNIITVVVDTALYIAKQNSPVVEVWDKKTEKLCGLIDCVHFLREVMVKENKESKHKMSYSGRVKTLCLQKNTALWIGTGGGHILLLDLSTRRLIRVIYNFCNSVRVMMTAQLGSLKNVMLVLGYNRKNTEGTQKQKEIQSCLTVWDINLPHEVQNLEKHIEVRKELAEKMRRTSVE
Method in brief: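 SH-SY5Y neuroblastoma cells carrying LRRK2 G2019S, grown in DMEM/F-12 with GlutaMax, 10% Tet-free FBS, nonessential amino acids and pen-strep at 37 °C, 5% CO2. Expression induced with Tet (2 µg/ml) 48-72 h before treatment. Compound exposure 90 min. Lysates captured on anti-LRRK2-coated MSD plates, probed for pSer935 or total LRRK2 with Sulfo-Tag read-out. IC50 from standard 4P fit of % inhibition.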

Homo sapiens [3] = species on record: Homo sapiens; assay: Selectivity of inhibition of human LRRK2 to human MINK1
[4] = MRT in po dosed CD rat measured after 120 mins by LC-MS/MS analysis; assay type: ADME, organism-based; details: in vivo
[5] = In vivo inhibition of LRRK2 in CD rat assessed as reduction in serine 935 phosphorylated LRRK2 in striatum at 3 mg/kg, po and measured after 2 hrs by MSD immunoassay; assay type: functional
Method in brief: (§1)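 Male CD rats (125-150 g) dosed orally with compound suspended in 10% Tween 80 (5 mL/kg) or vehicle, euthanized by CO2 2 h later; striatum dissected, frozen on dry ice; pSer935 LRRK2 measured by MSD immunoassay as pSer935/total LRRK2 ratio, mean ± S.E.M.; one-way ANOVA with Dunnett's post hoc test.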

[6] = target: Sodium channel protein type 5 subunit alpha (Homo sapiens, UniProt Q14524); assay: Inhibition of human NaV1.5 expressed in HEK293 by PatchXpress automated patch clamp assay; assay type: cell-based
[7] = Plasma clearance in po dosed Beagle dog and measured upto 24 hrs by LC-MS/MS analysis; assay type: ADME, organism-based, Canis lupus familiaris
[8] = Mutagenicity in Salmonella typhimurium TA100 at 30 to 5000 ug in presence of S9 metabolic activation system for 48 hrs by ames test; assay type: toxicity, Salmonella enterica subsp. enterica serovar Typhimurium; details: dose 30-5000 µg
Method in brief: (§2)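 Plate incorporation Ames test with S9 from phenobarbital/beta-naphthoflavone-induced male Wistar Han rat liver; 30, 100, 300, 1000, 3000, 5000 µg/plate; triplicate minimal glucose agar plates with trace histidine; 48 h at 37 °C; positive if 2-fold revertant increase over vehicle with dose relation.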

[9] = test system: P-gp (rat Mdr1a) (Homo sapiens); assay: Substrate activity at P-gp (unknown origin) expressed in LLC-PK1 cells transfected with rat Mdr1a assessed as apparent permeability at 0.1 uM incubated for 3 hrs by LC-MSMS analysis; assay type: ADME, cell-based
[10] = Intrinsic clearance in po dosed CD rat measured after 120 mins by LC-MS/MS analysis; assay type: ADME, organism-based; details: in vivo, 2 h
[11] = target: Substance-P receptor (Homo sapiens) (UniProt P25103); assay: Inhibition of human tachykinin NK1 receptor at 10 uM by radioligand binding assay
Substance-P receptor (Homo sapiens), sequence (P25103 whole entry): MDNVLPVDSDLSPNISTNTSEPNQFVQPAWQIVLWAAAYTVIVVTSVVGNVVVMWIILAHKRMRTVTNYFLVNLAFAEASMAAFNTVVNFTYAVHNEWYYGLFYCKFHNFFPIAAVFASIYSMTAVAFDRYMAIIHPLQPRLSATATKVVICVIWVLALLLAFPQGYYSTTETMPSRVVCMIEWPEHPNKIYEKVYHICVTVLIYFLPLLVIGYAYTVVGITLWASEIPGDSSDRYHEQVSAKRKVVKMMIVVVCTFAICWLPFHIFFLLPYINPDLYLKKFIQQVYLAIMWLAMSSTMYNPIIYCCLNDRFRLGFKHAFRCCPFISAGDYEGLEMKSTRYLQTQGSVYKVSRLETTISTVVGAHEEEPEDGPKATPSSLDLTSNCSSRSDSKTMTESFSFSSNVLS
Method in brief: (§3)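 Single-concentration radioligand binding screen (Eurofins Panlabs); IC50 by non-linear least-squares regression; Ki via Cheng-Prusoff from observed IC50, radioligand concentration and historical KD; Hill coefficient reported.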

[12] = Plasma clearance in po dosed CD rat measured after 120 mins by LC-MS/MS analysis; assay type: ADME, organism-based
[13] = Inhibition of calcium channel (unknown origin); parameters: species or system Homo sapiens
[14] = In vivo inhibition of LRRK2 in CD rat assessed as reduction in serine 935 phosphorylated LRRK2 in striatum at 10 mg/kg, po and measured after 2 hrs by MSD immunoassay; assay type: functional; method in brief: as §1
[15] = Mutagenicity in Salmonella typhimurium TA1535 at 30 to 5000 ug in presence of S9 metabolic activation system for 48 hrs by ames test; assay type: toxicity, Salmonella enterica subsp. enterica serovar Typhimurium; details: in vitro, dose 30-5000 µg; method in brief: as §2
Homo sapiens [16] = species on record: Homo sapiens; assay: Selectivity of inhibition of human LRRK2 to human CLK2
[17] = target: Dual specificity protein kinase CLK2 (Homo sapiens, UniProt P49760); assay: Inhibition of CLK2 (unknown origin) assessed as substrate phosphorylation using coumarin and fluorescein-labeled peptide as substrate incubated for 1 hr by Z'-LYTE kinase assay
Dual specificity protein kinase CLK2, sequence (P49760 whole entry): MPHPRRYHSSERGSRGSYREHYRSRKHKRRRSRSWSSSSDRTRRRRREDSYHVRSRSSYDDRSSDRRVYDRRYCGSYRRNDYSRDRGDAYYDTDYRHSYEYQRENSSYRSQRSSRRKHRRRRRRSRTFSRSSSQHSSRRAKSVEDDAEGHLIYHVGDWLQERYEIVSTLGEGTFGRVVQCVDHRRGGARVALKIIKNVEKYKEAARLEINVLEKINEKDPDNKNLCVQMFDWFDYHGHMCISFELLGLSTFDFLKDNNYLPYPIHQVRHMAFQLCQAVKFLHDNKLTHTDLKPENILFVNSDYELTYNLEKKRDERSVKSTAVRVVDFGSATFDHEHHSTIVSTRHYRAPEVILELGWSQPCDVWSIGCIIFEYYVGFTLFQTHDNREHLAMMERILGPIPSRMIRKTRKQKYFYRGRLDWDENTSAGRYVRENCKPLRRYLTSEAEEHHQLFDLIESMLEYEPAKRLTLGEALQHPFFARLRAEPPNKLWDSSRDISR
Method in brief: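 CLK2 Z'-LYTE coupled-enzyme kit format, 10-point titration from DMSO; enzyme, substrate and compound reacted 1 h at ambient temperature; after development solution, read at excitation 400 nm; activity from coumarin 445 nm/fluorescein 520 nm emission ratio.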

Homo sapiens [18] = species on record: Homo sapiens; assay: Selectivity ratio, ratio of IC50 for inhibition of CLK2 (unknown origin) to IC50 for inhibition of recombinant human GST20 tagged truncated LRRK2 G2019S mutant
[19] = target: T2, Adenosine receptor A1 (Homo sapiens) (UniProt P30542); assay: Inhibition of human adenosine A1 receptor at 10 uM by radioligand binding assay; method in brief: as §3
T2 sequence (whole entry): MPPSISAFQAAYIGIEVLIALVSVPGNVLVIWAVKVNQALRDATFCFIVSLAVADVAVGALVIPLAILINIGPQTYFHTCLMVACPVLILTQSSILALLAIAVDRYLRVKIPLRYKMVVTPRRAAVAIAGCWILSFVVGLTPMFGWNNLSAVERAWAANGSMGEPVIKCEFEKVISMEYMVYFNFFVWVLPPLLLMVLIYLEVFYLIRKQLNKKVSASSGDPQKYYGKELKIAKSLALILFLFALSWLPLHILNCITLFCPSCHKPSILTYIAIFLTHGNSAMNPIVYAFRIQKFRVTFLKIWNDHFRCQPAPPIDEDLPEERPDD

Homo sapiens [20] = species on record: Homo sapiens; assay: Selectivity of inhibition of human LRRK2 to human IRAK4
Cavia porcellus = species on record: Cavia porcellus; assay: Inhibition of guinea pig adenosine transporter at 1 uM by radioligand binding assay; method in brief: as §3
[21] = In vivo inhibition of LRRK2 in CD rat assessed as reduction in serine 935 phosphorylated LRRK2 in striatum at 30 mg/kg, po and measured after 2 hrs by MSD immunoassay; assay type: functional; method in brief: as §1
[22] = In vivo inhibition of LRRK2 in CD rat assessed as reduction in serine 935 phosphorylated LRRK2 in striatum at 100 mg/kg, po and measured after 2 hrs by MSD immunoassay; assay type: functional; method in brief: as §1
[23] = target: Voltage-gated inwardly rectifying potassium channel KCNH2 (Homo sapiens, UniProt Q12809); assay: Inhibition of human ERG tail current in cells at -80 mV holding potential by PatchXpress automated patch clamp assay; assay type: toxicity
Voltage-gated inwardly rectifying potassium channel KCNH2, sequence (Q12809 whole entry): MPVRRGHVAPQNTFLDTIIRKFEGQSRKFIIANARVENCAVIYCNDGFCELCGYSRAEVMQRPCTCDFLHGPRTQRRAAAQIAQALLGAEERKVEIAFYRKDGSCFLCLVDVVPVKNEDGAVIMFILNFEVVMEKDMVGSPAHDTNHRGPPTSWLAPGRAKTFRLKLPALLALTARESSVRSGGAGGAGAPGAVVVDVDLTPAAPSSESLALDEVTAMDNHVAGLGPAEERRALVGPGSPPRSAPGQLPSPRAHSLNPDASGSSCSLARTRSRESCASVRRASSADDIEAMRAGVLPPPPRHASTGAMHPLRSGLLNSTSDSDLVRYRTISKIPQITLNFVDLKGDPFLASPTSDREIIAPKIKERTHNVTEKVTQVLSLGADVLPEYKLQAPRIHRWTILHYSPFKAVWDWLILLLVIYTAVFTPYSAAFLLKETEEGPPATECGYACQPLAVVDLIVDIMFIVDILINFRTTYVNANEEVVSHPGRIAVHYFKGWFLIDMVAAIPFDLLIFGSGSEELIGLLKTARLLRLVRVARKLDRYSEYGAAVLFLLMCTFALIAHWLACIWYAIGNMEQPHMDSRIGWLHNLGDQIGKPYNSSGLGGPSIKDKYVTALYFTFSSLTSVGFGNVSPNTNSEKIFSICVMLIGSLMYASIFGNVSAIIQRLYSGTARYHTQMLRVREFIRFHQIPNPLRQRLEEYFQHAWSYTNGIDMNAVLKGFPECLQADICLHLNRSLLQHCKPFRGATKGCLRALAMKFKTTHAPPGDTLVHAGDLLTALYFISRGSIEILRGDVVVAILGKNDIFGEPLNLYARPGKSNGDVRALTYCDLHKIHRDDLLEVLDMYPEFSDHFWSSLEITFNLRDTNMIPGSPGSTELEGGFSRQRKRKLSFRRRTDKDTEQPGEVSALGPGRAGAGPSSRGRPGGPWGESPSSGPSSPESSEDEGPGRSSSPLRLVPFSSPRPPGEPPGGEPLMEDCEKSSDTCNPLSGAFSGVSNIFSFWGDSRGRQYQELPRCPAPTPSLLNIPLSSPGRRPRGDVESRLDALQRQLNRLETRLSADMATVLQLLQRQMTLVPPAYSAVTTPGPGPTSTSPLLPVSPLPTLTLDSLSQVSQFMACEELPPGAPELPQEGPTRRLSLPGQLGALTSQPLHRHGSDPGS

[24] = Drug metabolism in rat hepatocytes assessed as (R)-2-(1-(4-amino-5-(trifluoromethyl)pyridin-2-yl)pyrrolidin-3-yl)propan-2-ol metabolite formation compound at 0.3 uM and measured after 120 mins by LC-MS/MS analysis; assay type: ADME, cell-based, Hepatocyte; details: 2 h
[25] = Toxicity in CD rat assessed clinical signs of toxicity at 50 to 100 mg/kg, po BID administered for 4 days; assay type: organism-based; details: in vivo, 96 h, dose 50-100 mg/kg, time 4 day
[26] = MRT in po dosed Beagle dog and measured upto 24 hrs by LC-MS/MS analysis; assay type: ADME, organism-based, Canis lupus familiaris; details: in vivo
[27] = target: Adenosine receptor A2a (Homo sapiens) (UniProt P29274); assay: Inhibition of human adenosine A2A receptor at 10 uM by radioligand binding assay; method in brief: as §3
Adenosine receptor A2a (Homo sapiens), sequence (P29274 whole entry): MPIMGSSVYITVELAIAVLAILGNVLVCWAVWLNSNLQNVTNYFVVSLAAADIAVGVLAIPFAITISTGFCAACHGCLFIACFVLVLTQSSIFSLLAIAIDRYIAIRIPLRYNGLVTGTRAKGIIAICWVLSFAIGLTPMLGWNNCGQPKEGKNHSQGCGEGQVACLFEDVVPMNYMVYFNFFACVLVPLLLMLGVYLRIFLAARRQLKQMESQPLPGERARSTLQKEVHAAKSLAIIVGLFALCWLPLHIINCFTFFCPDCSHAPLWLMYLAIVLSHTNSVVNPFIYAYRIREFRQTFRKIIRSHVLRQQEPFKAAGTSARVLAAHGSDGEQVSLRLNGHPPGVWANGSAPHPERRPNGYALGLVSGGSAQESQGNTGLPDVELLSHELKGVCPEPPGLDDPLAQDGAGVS

[28] = Oral bioavailability in Beagle dog and measured upto 24 hrs by LC-MS/MS analysis; assay type: ADME, organism-based, Canis lupus familiaris; details: in vivo
[29] = target: T1, Leucine-rich repeat serine/threonine-protein kinase 2; assay: Inhibition of recombinant human GST20 tagged truncated LRRK2 G2019S mutant assessed as substrate phosphorylation preincubated for 15 mins followed by substrate addition and measured after 90 mins using fluorescein-labeled LRRK2tide as substrate in presence of ATP by TR-FRET based Lanthascreen kinase activity assay
Method in brief: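 Enzyme 1.25 nM in 50 mM Tris pH 8.5, 10 mM MgCl2, 0.01% Brij-35, 1 mM EGTA, 2 mM DTT, 0.05 mM orthovanadate. Compound (top 9.99 µM in DMSO, ten-point serial dilution) preincubated 15 min at RT. […] Stopped with EDTA plus 2 nM Tb anti-pERM, 1 h RT. 520/495 nm ratio read. IC50 from 4-parameter logistic fit, mean of several runs.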

[30] = Mutagenicity in Salmonella typhimurium TA98 at 30 to 5000 ug in presence of S9 metabolic activation system for 48 hrs by ames test; assay type: toxicity, Salmonella enterica subsp. enterica serovar Typhimurium; details: dose 30-5000 µg; method in brief: as §2
[31] = Drug metabolism in human hepatocytes assessed as (R)-2-(1-(4-amino-5-(trifluoromethyl)pyridin-2-yl)pyrrolidin-3-yl)propan-2-ol metabolite formation compound at 0.3 uM and measured after 120 mins by LC-MS/MS analysis; assay type: ADME, cell-based, Hepatocyte; details: 2 h
[32] = Brain to plasma permeability coefficient, Kp in CD rat plasma assessed as unbound fraction at 3 to 100 mg/kg, po and measured after 2 hrs by LC/MS/MS analysis; assay type: ADME, organism-based; details: in vivo, dose 3-100 mg/kg
[33] = Intrinsic clearance in po dosed Beagle dog and measured upto 24 hrs by LC-MS/MS analysis; assay type: ADME, organism-based, Canis lupus familiaris; details: in vivo
[34] = Toxicity in CD rat assessed micronucleus induction in bone marrow at 50 to 100 mg/kg, po BID administered for 4 days; assay type: organism-based; details: in vivo, 96 h, dose 50-100 mg/kg, time 4 day

Cn1cc(-c2cccc(C(=O)Nc3cc(N4CC[C@@H](C(C)(C)O)C4)ncc3C(F)(F)F)n2)cn1
bioavailability [1]: 16%
IC50 [2]: 0.0025 µM
Selectivity ratio (Homo sapiens [3]): > 100
MRT [4]: 5.2 h
inhibition in vivo at 3 mg/kg [5]: 2%
IC50 [6]: 29.9 µM
CL/F [7]: 0.9 L/h/kg
Activity [8]: Non-Toxic
Papp at 3 h, 0.1 µM [9]: 350 nm/s
CL [10]: 343.3 L/h/kg
inhibition [11]: > 50%
CL/F [12]: 0.6 L/h/kg
IC50 [13]: 21.8 µM
inhibition in vivo at 10 mg/kg [14]: 13%
Activity [15]: Non-Toxic
Selectivity ratio (Homo sapiens [16]): > 100
IC50 [17]: 0.063 µM
Ratio IC50 (Homo sapiens [18]): 63
inhibition [19]: > 50%
Selectivity ratio (Homo sapiens [20]): > 100
inhibition (Cavia porcellus): > 50%
inhibition in vivo at 30 mg/kg [21]: 35%
inhibition in vivo at 100 mg/kg [22]: 56%
IC50 [23]: 7.6 µM
Drug metabolism [24]: Metabolite_Detected
Activity [25]: Non-Toxic
MRT [26]: 3.6 h
inhibition [27]: > 50%
bioavailability [28]: 43%
IC50 [29]: 0.001 µM
Activity [30]: Non-Toxic
Drug metabolism [31]: Metabolite_Detected
Kp [32]: 0.6
CL [33]: 871.86 L/h/kg
Activity [34]: Non-Toxic

— ChEMBL document CHEMBL5107939, “Optimization of brain-penetrant picolinamide derived leucine-rich repeat kinase 2 (LRRK2) inhibitors” (RSC Med Chem, 2021)
